Source: ChEMBL document CHEMBL1687816, “Effect of antacids on the pharmacokinetics of raltegravir in human immunodeficiency virus-seronegative volunteers” (Antimicrob Agents Chemother, 2010)

What was measured:
[1] = Terminal half life in human at 400 mg BID; type: ADME, organism-based; conditions: in vivo, read-out: beta t1/2 (converted)
Blood = assay: Ratio of drug level in HIV-seronegative healthy volunteers blood at 400 mg after 12 hrs, po administered as single dose in presence of albuminium, magnesium and simethicone-containg antacid to drug level in HIV-seronegative healthy volunteers blood at 400 mg after 12 hrs, po administered as single dose; type: ADME, organism-based; conditions: human, in vivo
Outline: (§1)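 Randomized crossover in HIV-seronegative volunteers: after an 8-h fast, a single oral 400 mg RAL dose was given with or without 30 ml antacid (2.7 g Mg hydroxide, 3 g Al hydroxide gel, 240 mg simethicone), with a 5–12 day washout. Plasma was sampled 0.5–48 h and assayed by LC/MS/MS (LLOQ 5 ng/ml). Noncompartmental analysis; log-transformed geometric mean ratios with 90% CI; paired t tests.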

Homo sapiens [2] = assay: Ratio of Cmax in HIV-infected patients at 400 mg, po treated after 2 hrs administration of 20 mg proton pump inhibitor omeprazole to Cmax in HIV-infected patients at 400 mg, po; type: ADME, organism-based; conditions: in vivo
Homo sapiens [3] = assay: Toxicity in HIV-seronegative healthy volunteers assessed as occurrence of mild headache at 400 mg, po administered as single dose in presence of 30 ml albuminium, magnesium and simethicone-containg antacid; type: organism-based; conditions: in vivo
Outline: (§2)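 Clinical adverse events were assessed during the two 12-h pharmacokinetic visits and at 24 and 48 h after a single oral 400 mg dose, given with or without 30 ml antacid. Events were graded with the 2004 Division of AIDS toxicity tables. Laboratory tests were run at screening and at 24 h post-dose.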

[4] = Cmax in HIV-seronegative healthy volunteers at 400 mg, po administered as single dose by LC-MS/MS in presence of albuminium, magnesium and simethicone-containg antacid; type: ADME, organism-based; design: dose 400 mg, route oral; conditions: human, in vivo
Outline: (§3)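 Single fasted 400 mg oral dose was given alone or with 30 ml antacid in a crossover design with a 5- to 12-day washout. Fasting continued for 4 h post-dose. Plasma was assayed by LC/MS/MS (LLOQ 5 ng/ml). Cmax, Tmax and 12-h concentration were read visually from the profiles.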

Homo sapiens [5] = assay: Ratio of drug level in HIV-infected patients at 400 mg, po treated after 2 hrs administration of 20 mg proton pump inhibitor omeprazole after 12 hrs to drug level in HIV-infected patients at 400 mg, po after 12 hrs; type: ADME, organism-based; conditions: in vivo
Homo sapiens [6] = assay: Toxicity in HIV-seronegative healthy volunteers assessed as occurrence of mild headache at 400 mg, po administered as single dose; type: organism-based; conditions: in vivo; outline: as §2
[7] = AUC (0 to infinity) in HIV-seronegative healthy volunteers at 400 mg, po administered as single dose by LC-MS/MS in presence of albuminium, magnesium and simethicone-containg antacid; type: ADME, organism-based; design: dose 400 mg, time infinity, route oral; conditions: human, plasma
Outline: (§4)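 Randomized crossover in HIV-seronegative volunteers: after an 8-h overnight fast, a single observed oral 400 mg dose was given alone or with 30 ml aluminium/magnesium/simethicone antacid, with a 5- to 12-day washout between visits. Plasma was sampled at 0.5–48 h and assayed by LC/MS/MS (13C6 internal standard, linear 5–10,000 ng/ml). Noncompartmental AUC was computed by the linear-log trapezoidal rule and reported as a geometric mean.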

Homo sapiens [8] = assay: Ratio of Cmax in HIV-seronegative healthy volunteers at 400 mg, po administered as single dose in presence of albuminium, magnesium and simethicone-containg antacid to Cmax in HIV-seronegative healthy volunteers at 400 mg, po administered as single dose; type: ADME, organism-based; conditions: in vivo; outline: as §1
[9] = Cmax in HIV-seronegative healthy volunteers at 400 mg, po administered as single dose by LC-MS/MS; type: ADME, organism-based; design: dose 400 mg, route oral; conditions: human, in vivo; outline: as §3
[10] = Tmax in HIV-seronegative healthy volunteers at 400 mg, po administered as single dose by LC-MS/MS; type: ADME, organism-based; conditions: human, in vivo; outline: as §3
[11] = Drug level in HIV-seronegative healthy volunteers blood at 400 mg, po administered as single dose after 12 hrs by LC-MS/MS; type: ADME, organism-based; conditions: human, read-out: Drug uptake; outline: as §3
[12] = AUC (0 to 12 hrs) in HIV-seronegative healthy volunteers at 400 mg, po administered as single dose by LC-MS/MS; type: ADME, organism-based; design: dose 400 mg, time < 12 hr, route oral; conditions: human, plasma; outline: as §4
[13] = AUC (0 to infinity) in HIV-seronegative healthy volunteers at 400 mg, po administered as single dose by LC-MS/MS; type: ADME, organism-based; design: dose 400 mg, route oral, time infinity; conditions: human, plasma; outline: as §4
[14] = AUC (0 to 12 hrs) in HIV-seronegative healthy volunteers at 400 mg, po administered as single dose by LC-MS/MS in presence of albuminium, magnesium and simethicone-containg antacid; type: ADME, organism-based; design: dose 400 mg, time < 12 hr, route oral; conditions: human, plasma; outline: as §4
[15] = Tmax in HIV-seronegative healthy volunteers at 400 mg, po administered as single dose by LC-MS/MS in presence of albuminium, magnesium and simethicone-containg antacid; type: ADME, organism-based; conditions: human, in vivo; outline: as §3
Homo sapiens [16] = assay: Ratio of AUC (0 to 12 hrs) in HIV-seronegative healthy volunteers at 400 mg, po administered as single dose in presence of albuminium, magnesium and simethicone-containg antacid to AUC (0 to 12 hrs) in HIV-seronegative healthy volunteers at 400 mg, po administered as single dose; type: ADME, organism-based; conditions: in vivo; outline: as §1
Homo sapiens [17] = assay: Ratio of AUC (0 to infinity) in HIV-seronegative healthy volunteers at 400 mg, po administered as single dose in presence of albuminium, magnesium and simethicone-containg antacid to AUC (0 to 12 hrs) in HIV-seronegative healthy volunteers at 400 mg, po administered as single dose; type: ADME, organism-based; conditions: in vivo; outline: as §1
Homo sapiens [18] = assay: Ratio of AUC (0 to infinity) in HIV-infected patients at 400 mg, po treated after 2 hrs administration of 20 mg proton pump inhibitor omeprazole to AUC (0 to infinity) in HIV-infected patients at 400 mg, po; type: ADME, organism-based; conditions: in vivo
[19] = Primary phase half life in human at 400 mg BID; type: ADME, organism-based; conditions: in vivo, read-out: alphat1/2 (converted)
[20] = Drug level in HIV-seronegative healthy volunteers blood at 400 mg, po administered as single dose after 12 hrs by LC-MS/MS in presence of albuminium, magnesium and simethicone-containg antacid; type: ADME, organism-based; conditions: human, read-out: Drug uptake; outline: as §3

half-life [1]: 9 h
Ratio (Blood): 0.33
Ratio (Homo sapiens [2]): 4
Cmax [4]: 1440 ng/mL
Ratio (Homo sapiens [5]): 1.5
AUC(0-inf) [7]: 3420 ng·h/mL
Ratio (Homo sapiens [8]): 1.53
Cmax [9]: 945 ng/mL
Tmax [10]: 3 h
concentration at 12 h [11]: 37 ng/mL
AUC(0-t) at 12 h [12]: 3040 ng·h/mL
AUC(0-inf) [13]: 3540 ng·h/mL
AUC(0-t) at 12 h [14]: 3300 ng·h/mL
Tmax [15]: 1 h
Ratio (Homo sapiens [16]): 1.08
Ratio (Homo sapiens [17]): 0.96
Ratio (Homo sapiens [18]): 3
half-life [19]: 1 h
concentration at 12 h [20]: 13 ng/mL
Compound: Cc1nnc(C(=O)NC(C)(C)c2nc(C(=O)NCc3ccc(F)cc3)c(O)c(=O)n2C)o1 [RALTEGRAVIR]
Activity (Homo sapiens [3]): 42%
Activity (Homo sapiens [6]): 25%
